According to publication PMC3947313 (Journal of neurochemistry, 2013):
Positions count from the first letter of the chain named. Names may count otherwise. One block for each molecule: values may come before it.

Columns and labels:
[1] = biological target: double phospho-peptide containing pT202pY204 derived from the ERK activation loop
[2] = biological target: double-phosphorylated ERK2-pT202pY204 protein (UniProt P28482)
[3] = biological target: double phospho-peptide containing pT202pY204 derived from the ERK activation loop; remark: listed apart in the source
[4] = biological target: double-phosphorylated ERK2-pT202pY204 protein (UniProt P28482); remark: listed apart in the source
ERK2-pT202pY204 = assay: Enzyme-coupled; format: biochemical; conditions: for decrease of kcat/Km (activity) toward phospho-ERK protein: STEP variant compared to wild-type STEP, pH 7.0, 25°C; for effect of mutation on activity toward phospho-ERK protein (in words): compared to the respective wild-type phosphatase
Procedure, shortened: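 Phospho-ERK2 protein was prepared using ERK2 and MEK1 expression plasmids. Initial rates were fitted to Michaelis-Menten for Km and kcat. At substrate << Km, kcat/Km came from first-order progress-curve fitting. Values are mean ± standard error.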

[5] = tested on: ERK pT202pY204 phospho-peptide; format: biochemical; conditions: for decrease of activity toward phospho-ERK peptide: STEP mutant compared to wild-type STEP, 37°C, pH 6.0
Procedure, shortened: (§1)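 Synthetic, HPLC-purified Tyr(P)-containing peptides were dephosphorylated at 37°C in 50 mM succinic buffer (pH 6.0), 1 mM EDTA and 2 mM DTT, ionic strength 0.15 M (NaCl). Released phosphate was measured with BIOMOL Green at 620 nm. Hydrolysis was also followed continuously by tyrosine fluorescence (excitation 280 nm, emission 305 nm). Michaelis-Menten fits gave kinetic parameters (mean ± standard error).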

[6] = Activity of STEP variants toward pNPP; format: biochemical; conditions: for effect of mutation on activity toward pNPP (in words): compared to wild-type STEP, 37°C, pH 6.0
Procedure, shortened: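 Phosphatase variants hydrolysed pNPP at 37°C in 50 mM succinic buffer (pH 6.0) with 1 mM EDTA, 2 mM DTT and ionic strength adjusted to 0.15 M with NaCl. Reactions were stopped with 1 M NaOH and read at 405 nm. Kinetic parameters came from Michaelis-Menten fits, reported as mean ± standard error.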

[7] = tested on: p38-derived phospho-peptide; assay: Activity of STEP variants toward the p38-derived phospho-peptide; format: biochemical; conditions: STEP mutant compared to wild-type STEP
Procedure, shortened: as §1

B1: S245E: S245E STEP phosphorylation mimic mutation (protein, UniProt P54829 1-565, looked up, variant S245E)
Tyrosine-protein phosphatase …: MNYEGARSERENHAADDSEGGALDMCCSERLPGLPQPIVMEALDEAEGLQDSQREMPPPPPPSPPSDPAQKPPPRGAGSHSLTVRSSLCLFAASQFLLACGVLWFSGYGHIWSQNATNLVSSLLTLLKQLEPTAWLDSGTWGVPSLLLVFLSVGLVLVTTLVWHLLRTPPEPPTPLPPEDRRQSVSRQPSFTYSEWMEEKIEDDFLDLDPVPETPVFDCVMDIKPEADPTSLTVKSMGLQERRGENVSLTLDMCTPGCNEEGFGYLMSPREESAREYLLSASRVLQAEELHEKALDPFLLQAEFFEIPMNFVDPKEYDIPGLVRKNRYKTILPNPHSRVCLTSPDPDDPLSSYINANYIRGYGGEEKVYIATQGPIVSTVADFWRMVWQEHTPIIVMITNIEEMNEKCTEYWPEEQVAYDGVEITVQKVIHTEDYRLRLISLKSGTEERGLKHYWFTSWPDQKTPDRAPPLLHLVREVEEAAQQEGPHCAPIIVHCSAGIGRTGCFIATSICCQQLRQEGVVDILKTTCQLRQDRGGMIQTCEQYQFVHHVMSLYEKQLSHQSPE
decrease of kcat/Km (activity) toward phospho-ERK protein (ERK2-pT202pY204): 50 fold
effect of mutation on activity toward phospho-ERK peptide (in words) ([5]; compared to wild-type STEP): did not affect
effect of mutation on activity toward pNPP (in words) [6]: did not affect

B3: K329A: STEP pY-binding loop mutant K329A (protein, UniProt P54829 1-565, looked up, variant K329A)
Tyrosine-protein phosphatase …: B1 Tyrosine-protein phosphatase … with E245S, K329A
effect of mutation on activity toward phospho-ERK protein (in words) (ERK2-pT202pY204): did not affect
effect of mutation on activity toward phospho-ERK peptide (in words) ([5]; compared to wild-type STEP): weakly
effect of mutation on activity toward pNPP (in words) [6]: weakly

B5: T330A: STEP pY-binding loop mutant T330A (protein, UniProt P54829 1-565, looked up, variant T330A)
Tyrosine-protein phosphatase …: B1 Tyrosine-protein phosphatase … with E245S, T330A
effect of mutation on activity toward phospho-ERK peptide (in words) ([5]; compared to wild-type STEP): did not affect
effect of mutation on activity toward pNPP (in words) [6]: did not affect

B7: F311A: STEP second-site loop mutant F311A (protein, UniProt P54829 1-565, looked up, variant F311A)
Tyrosine-protein phosphatase …: B1 Tyrosine-protein phosphatase … with E245S, F311A
decrease of kcat/Km (activity) toward phospho-ERK protein (ERK2-pT202pY204): 2 fold
decrease of activity toward phospho-ERK peptide [5]: 2 fold
effect of mutation on activity toward pNPP (in words) [6]: did not affect

B8: K463Q: STEP WPD-loop mutant K463Q (protein, UniProt P54829 1-565, looked up, variant K463Q)
Tyrosine-protein phosphatase …: B1 Tyrosine-protein phosphatase … with E245S, K463Q
decrease of kcat/Km (activity) toward phospho-ERK protein (ERK2-pT202pY204): more than 4 fold
decrease of activity toward phospho-ERK peptide [5]: more than 4 fold

Second part, led by results:

activity toward the phospho-ERK peptide, decrease against wild-type STEP [1]: > 4 fold
activity toward the phospho-ERK protein, decrease against wild-type STEP [2]: > 4 fold
Molecule: STEP K463Q (from UniProt P54829 1-565) (enzyme)

activity toward the ERK phospho-peptide, decrease against wild-type STEP [3]: 2 fold
Molecule: STEP F311A (from UniProt P54829 1-565) (enzyme)

activity toward phospho-ERK, decrease against wild-type HePTP [4]: 3 fold
Molecule: HePTP S23E (from UniProt P35236 1-360) (enzyme)

decrease of activity toward pNPP ([6]; STEP mutant compared to wild-type STEP, stated as 'all substrates'): 2 fold
B2: T541A: STEP Q-loop mutant T541A (protein, UniProt P54829 1-565, looked up, variant T541A)
Tyrosine-protein phosphatase …: B1 Tyrosine-protein phosphatase … with E245S, T541A
decrease of kcat/Km (activity) toward phospho-ERK protein (ERK2-pT202pY204): 2 fold
decrease of activity toward phospho-ERK peptide [5]: 2 fold
decrease of activity toward phospho-p38 peptide ([7]; stated as 'all substrates'): 2 fold

effect of mutation on activity toward pNPP (in words) [6]: did not affect
B4: T330D: STEP pY-binding loop mutant T330D (protein, UniProt P54829 1-565, looked up, variant T330D)
Tyrosine-protein phosphatase …: B1 Tyrosine-protein phosphatase … with E245S, T330D
increase of kcat/Km toward phospho-ERK protein (ERK2-pT202pY204; STEP mutant compared to wild-type STEP): 1.3 fold
increase of activity toward p38-derived phospho-peptide [7]: 2–3 fold

effect of mutation on activity toward phospho-ERK protein (in words) (ERK2-pT202pY204): increase
B6: Q462F: STEP WPD-loop mutant Q462F (protein, UniProt P54829 1-565, looked up, variant Q462F)
Tyrosine-protein phosphatase …: B1 Tyrosine-protein phosphatase … with E245S, Q462F
effect of mutation on Km for the phospho-ERK-peptide (in words) ([5]; compared to wild-type STEP): significantly lower
